Results as given in ChEMBL document CHEMBL3217694, “Diaryl- and triaryl-pyrrole derivatives: inhibitors of the MDM2-p53 and MDMX-p53 protein-protein interactions†Electronic supplementary information (ESI) available: Experimental details for compound synthesis, analytical data for all compounds and intermediates. Details for the biological …” (Medchemcomm, 2013).
Calls of active or inactive are those of the source. The calls are words filed in the database; no cut-off is given here.

Columns and labels:
[1] = molecular target: E3 ubiquitin-protein ligase Mdm2 (Homo sapiens, UniProt Q00987); experiment: Inhibition of MDM2-p53 interaction (unknown origin) by ELISA
Summary of the method: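 MDM2–p53 ELISA protein–protein binding assay; IC50 values were determined in follow-up concentration–response testing.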

[2] = molecular target: T1, E3 ubiquitin-protein ligase Mdm2/Cellular tumor antigen p53/Protein Mdm4 (Homo sapiens) (UniProt P04637+Q00987+O15151); experiment: Inhibition of MDM2/MDMX-p53 interaction in human SJSA-1 cells expressing amplified MDM2 and wild-type p53 assessed as induction of MDM2 protein expression at 5 uM after 4 hrs by western blot analysis; format: cell-based
Summary of the method: (§1)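 Cell lines with defined MDM2 and p53 status were exposed to increasing compound concentrations for 4 h. p53 pathway activation (p53 and the p53-dependent proteins) was then detected by Western blotting of cell extracts.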

[3] = molecular target: T1, E3 ubiquitin-protein ligase Mdm2/Cellular tumor antigen p53/Protein Mdm4 (Homo sapiens); experiment: Inhibition of MDM2/MDMX-p53 interaction in human A2780 cells expressing wild-type p53 assessed as induction of p53 protein expression at 0.2 to 5 uM after 4 hrs by western blot analysis; format: cell-based; summary of the method: as §1
[4] = molecular target: T1, E3 ubiquitin-protein ligase Mdm2/Cellular tumor antigen p53/Protein Mdm4 (Homo sapiens); experiment: Inhibition of MDM2/MDMX-p53 interaction in human A2780 CP70 cells expressing p53 mutant gene assessed as induction of p21 protein expression at 0.2 to 5 uM after 4 hrs by western blot analysis; format: cell-based; summary of the method: as §1
[5] = molecular target: T1, E3 ubiquitin-protein ligase Mdm2/Cellular tumor antigen p53/Protein Mdm4 (Homo sapiens); experiment: Inhibition of MDM2/MDMX-p53 interaction in human A2780 CP70 cells expressing p53 mutant gene assessed as induction of MDM2 protein expression at 0.2 to 5 uM after 4 hrs by western blot analysis; format: cell-based; summary of the method: as §1
[6] = molecular target: T1, E3 ubiquitin-protein ligase Mdm2/Cellular tumor antigen p53/Protein Mdm4 (Homo sapiens); experiment: Inhibition of MDM2/MDMX-p53 interaction in human A2780 cells expressing wild-type p53 assessed as induction of MDM2 protein expression at 0.2 to 5 uM after 4 hrs by western blot analysis; format: cell-based; summary of the method: as §1
[7] = molecular target: T1, E3 ubiquitin-protein ligase Mdm2/Cellular tumor antigen p53/Protein Mdm4 (Homo sapiens); experiment: Inhibition of MDM2/MDMX-p53 interaction in human A2780 cells expressing wild-type p53 assessed as induction of p21 protein expression at 0.2 to 5 uM after 4 hrs by western blot analysis; format: cell-based; summary of the method: as §1
[8] = molecular target: T1, E3 ubiquitin-protein ligase Mdm2/Cellular tumor antigen p53/Protein Mdm4 (Homo sapiens); experiment: Inhibition of MDM2/MDMX-p53 interaction in human SJSA-1 cells expressing amplified MDM2 and wild-type p53 assessed as induction of p21 protein expression at 5 uM after 4 hrs by western blot analysis; format: cell-based; summary of the method: as §1
[9] = molecular target: T1, E3 ubiquitin-protein ligase Mdm2/Cellular tumor antigen p53/Protein Mdm4 (Homo sapiens); experiment: Inhibition of MDM2/MDMX-p53 interaction in human SJSA-1 cells expressing amplified MDM2 and wild-type p53 assessed as induction of p53 protein expression at 5 uM after 4 hrs by western blot analysis; format: cell-based; summary of the method: as §1
[10] = molecular target: T1, E3 ubiquitin-protein ligase Mdm2/Cellular tumor antigen p53/Protein Mdm4 (Homo sapiens); experiment: Inhibition of MDM2/MDMX-p53 interaction in human A2780 CP70 cells expressing p53 mutant gene assessed as induction of p53 protein expression at 0.2 to 5 uM after 4 hrs by western blot analysis; format: cell-based; summary of the method: as §1

T1 sequence (O15151 whole entry, looked up): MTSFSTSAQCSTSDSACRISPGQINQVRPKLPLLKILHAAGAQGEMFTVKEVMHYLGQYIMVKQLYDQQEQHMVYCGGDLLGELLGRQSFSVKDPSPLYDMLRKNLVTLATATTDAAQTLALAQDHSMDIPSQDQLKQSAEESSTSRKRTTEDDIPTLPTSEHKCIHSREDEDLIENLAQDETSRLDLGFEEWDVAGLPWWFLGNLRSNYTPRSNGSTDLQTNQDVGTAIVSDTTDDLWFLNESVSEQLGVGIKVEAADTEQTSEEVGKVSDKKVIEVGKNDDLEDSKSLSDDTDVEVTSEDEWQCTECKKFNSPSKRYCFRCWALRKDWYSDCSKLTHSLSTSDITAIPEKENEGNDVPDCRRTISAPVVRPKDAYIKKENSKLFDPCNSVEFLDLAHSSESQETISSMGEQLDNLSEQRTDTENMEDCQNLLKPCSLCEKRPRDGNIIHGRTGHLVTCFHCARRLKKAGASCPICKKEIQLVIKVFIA
T1 sequence (P04637 whole entry, looked up): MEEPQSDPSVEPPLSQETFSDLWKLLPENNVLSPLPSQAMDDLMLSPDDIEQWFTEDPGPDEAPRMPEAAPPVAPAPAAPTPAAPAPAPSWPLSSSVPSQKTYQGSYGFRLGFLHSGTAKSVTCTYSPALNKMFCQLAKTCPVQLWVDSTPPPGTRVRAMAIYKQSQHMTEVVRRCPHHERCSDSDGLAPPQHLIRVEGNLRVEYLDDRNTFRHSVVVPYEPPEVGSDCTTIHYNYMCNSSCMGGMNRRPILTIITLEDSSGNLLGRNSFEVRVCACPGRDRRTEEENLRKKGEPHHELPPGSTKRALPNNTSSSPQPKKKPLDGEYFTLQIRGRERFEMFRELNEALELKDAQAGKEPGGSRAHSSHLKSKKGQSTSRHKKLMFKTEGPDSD
T1 sequence (Q00987 whole entry, looked up): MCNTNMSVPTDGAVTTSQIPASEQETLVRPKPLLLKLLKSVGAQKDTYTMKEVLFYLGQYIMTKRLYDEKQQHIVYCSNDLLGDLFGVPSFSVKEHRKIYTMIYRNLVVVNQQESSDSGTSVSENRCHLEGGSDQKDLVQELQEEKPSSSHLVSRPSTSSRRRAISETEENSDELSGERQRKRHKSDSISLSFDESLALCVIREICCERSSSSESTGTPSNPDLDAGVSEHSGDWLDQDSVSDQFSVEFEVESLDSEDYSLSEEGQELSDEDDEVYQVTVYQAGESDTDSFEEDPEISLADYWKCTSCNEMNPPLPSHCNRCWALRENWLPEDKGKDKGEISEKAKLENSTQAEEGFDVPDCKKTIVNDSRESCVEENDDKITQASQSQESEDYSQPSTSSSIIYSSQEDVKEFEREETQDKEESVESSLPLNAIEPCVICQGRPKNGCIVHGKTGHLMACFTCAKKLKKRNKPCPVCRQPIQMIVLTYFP

SMILES	inhibition [1]	also measured
COC(=O)C(=Cc1cc(-c2ccccc2)n(-c2ccc(Cl)cc2)c1-c1ccccc1)C(=O)OC	Dose-dependent effect	
O=C1NC(=S)NC(=O)C1=Cc1cc(C2CC2)n(-c2ccc(Br)cc2)c1-c1ccccc1	Dose-dependent effect	
N#Cc1ccc(-n2c(-c3ccccc3)cc(C=C3C(=O)NC(=O)NC3=O)c2-c2ccccc2)cc1	Dose-dependent effect	
NC(=O)C(=Cc1cc(-c2ccccc2)n(-c2ccc(Cl)cc2)c1-c1ccccc1)C(N)=O	Dose-dependent effect	
O=C(O)/C=C/c1cc(-c2ccccc2)n(-c2ccc(Cl)cc2)c1-c1ccccc1	Dose-dependent effect	
Cc1ccc(-n2c(C)cc(C=C3C(=O)NC(=S)NC3=O)c2C)cc1	Dose-dependent effect	
CCN1C(=O)C(=Cc2cc(-c3ccccc3)n(-c3ccc(Br)cc3)c2-c2ccccc2)C(=O)N(CC)C1=O	Dose-dependent effect	
O=C1NC(=S)NC(=O)C1=Cc1cc(C2CC2)n(-c2ccc(Cl)cc2)c1-c1ccccc1	Dose-dependent effect	
O=C1NC(=S)NC(=O)C1=Cc1cc(-c2ccccc2)n(-c2ccc([N+](=O)[O-])cc2)c1-c1ccccc1	Dose-dependent effect	
CC(C)(C)c1ccc(-n2c(-c3ccccc3)cc(C=C3C(=O)NC(=O)NC3=O)c2-c2ccccc2)cc1	Dose-dependent effect	
CC1(C)OC(=O)C(Cc2cc(-c3ccccc3)n(-c3ccc(Br)cc3)c2-c2ccccc2)C(=O)O1	Dose-dependent effect	
O=C1NC(=S)NC(=O)C1=Cc1cc(-c2ccccc2)n(-c2ccc(Br)cc2)c1C1CC1	Dose-dependent effect	
CCN1C(=O)C(=Cc2cc(-c3ccccc3)n(-c3ccc(Cl)cc3)c2-c2ccccc2)C(=O)N(CC)C1=S	Dose-dependent effect	
Cc1cc(C=C2C(=O)NC(=S)NC2=O)c(C)n1-c1sc2c(c1C#N)CCCC2		inhibition [2]: Active; inhibition [3]: inactive; inhibition [4]: inactive; inhibition [5]: inactive; inhibition [6]: inactive; inhibition [7]: inactive; inhibition [8]: Active; inhibition [9]: Active; inhibition [10]: inactive
O=C1NC(=O)C(=Cc2cc(-c3ccccc3)n(-c3ccc(Br)cc3)c2-c2ccccc2)C(=O)N1	Dose-dependent effect	
OCC(=Cc1cc(-c2ccccc2)n(-c2ccc(Cl)cc2)c1-c1ccccc1)CO	Dose-dependent effect	
Cc1cc(C=C2C(=O)NC(=S)NC2=O)c(C)n1-c1ccc(Cl)cc1	Dose-dependent effect	
Cc1ccc(N2C(=O)/C(=C\c3cc(-c4ccccc4)n(-c4ccc(Cl)cc4)c3-c3ccccc3)C(=O)N(c3ccccc3)C2=S)cc1C	Dose-dependent effect	
N#Cc1ccc(-n2c(-c3ccccc3)cc(C=C3C(=O)NC(=S)NC3=O)c2-c2ccccc2)cc1	Dose-dependent effect	

SMILES	inhibition [1]	also measured
CNC(=O)C(=Cc1cc(-c2ccccc2)n(-c2ccc(Cl)cc2)c1-c1ccccc1)C(=O)NC	Dose-dependent effect	
O=C(NCCO)C(=Cc1cc(-c2ccccc2)n(-c2ccc(Cl)cc2)c1-c1ccccc1)C(=O)NCCO	Dose-dependent effect	
CC(C)(C)c1cc(C=C2C(=O)NC(=S)NC2=O)c(-c2ccccc2)n1-c1ccc(Cl)cc1	Dose-dependent effect	
CC1(C)OC(=O)C(=Cc2cc(-c3ccccc3)n(-c3ccc(Br)cc3)c2-c2ccccc2)C(=O)O1	Dose-dependent effect	
O=C1NC(=S)N(c2ccccc2)C(=O)/C1=C/c1cc(-c2ccccc2)n(-c2ccc(Cl)cc2)c1-c1ccccc1	Dose-dependent effect	inhibition [2]: Active; inhibition [3]: inactive; inhibition [4]: inactive; inhibition [5]: inactive; inhibition [6]: Active; inhibition [7]: Active; inhibition [8]: Active; inhibition [9]: Active; inhibition [10]: inactive
Cc1cc(C=C2C(=O)N(c3ccccc3)C(=S)N(c3ccccc3)C2=O)c(C)n1-c1ccc(Br)cc1	Dose-dependent effect	
O=C1NC(=S)N(c2cccc(Cl)c2)C(=O)/C1=C/c1cc(-c2ccccc2)n(-c2ccc(Cl)cc2)c1-c1ccccc1	Dose-dependent effect	
O=C1NC(=O)C(=Cc2cc(-c3ccccc3)n(-c3ccc([N+](=O)[O-])cc3)c2-c2ccccc2)C(=O)N1	Dose-dependent effect	
O=C1NC(=O)C(=Cc2cc(-c3ccccc3)n(-c3ccc(Cl)cc3)c2-c2ccccc2)C(=O)N1	Dose-dependent effect	
CCOC(=O)c1ccc(-n2c(-c3ccccc3)cc(C=C3C(=O)NC(=S)NC3=O)c2-c2ccccc2)cc1	Dose-dependent effect	
Cc1ccc(-n2c(C)cc(/C=C3\C(=O)NC(=S)N(c4ccccc4)C3=O)c2C)cc1	Dose-dependent effect	
Cc1cc(/C=C2\C(=O)NC(=S)N(c3ccccc3)C2=O)c(C)n1-c1ccc(Cl)cc1	Dose-dependent effect	
CCN1C(=O)C(=Cc2cc(-c3ccccc3)n(-c3ccc(Br)cc3)c2-c2ccccc2)C(=O)N(CC)C1=S	Dose-dependent effect	
CC(C)(C)c1cc(C=C2C(=O)NC(=S)NC2=O)c(-c2ccccc2)n1-c1ccc(Br)cc1	Dose-dependent effect	
O=C1NC(=S)NC(=O)C1=Cc1cc(-c2ccccc2)n(-c2ccc(Cl)cc2)c1-c1ccccc1	Dose-dependent effect	inhibition [2]: Active; inhibition [3]: inactive; inhibition [4]: inactive; inhibition [5]: inactive; inhibition [6]: Active; inhibition [7]: Active; inhibition [8]: Active; inhibition [9]: Active; inhibition [10]: inactive
COc1ccc(-n2c(-c3ccccc3)cc(C=C3C(=O)NC(=O)NC3=O)c2-c2ccccc2)cc1	Dose-dependent effect	
CN1C(=O)C(=Cc2cc(-c3ccccc3)n(-c3ccc(Cl)cc3)c2-c2ccccc2)C(=O)N(C)C1=S		IC50 [1]: ND(Insoluble)
O=C1NC(=S)NC(=O)C1=Cc1cc(-c2ccccc2)n(-c2ccc(Cl)cc2)c1C1CC1	Dose-dependent effect	
